The values below come from ChEMBL document CHEMBL3526065, “Metabolism of [6]-shogaol in mice and in cancer cells” (Drug Metab Dispos, 2012).

Data set [1] in a line: Antioxidant activity assessed as DPPH radical scavenging activity. In kind it is physicochemical.
Data set [2] can be described thus: Drug level in C57BL/6J mouse feces treated with [6]-shogaol at 200 mg/kg, po by HPLC-ECD analysis relative to control. On the set-up: dose 200 mg/kg, route oral. The format is ADME, organism-based. The settings on record: in vivo. In short, it runs like this: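 Female C57BL/6J mice gavaged once with 200 mg/kg in corn oil, or corn oil alone (n = 5 each). 24-h feces collected in metabolic cages. Feces extracted by sonication 90 min in MeOH/H2O (50/50) + 0.1% acetic acid, centrifuged, diluted fivefold. Analysed by HPLC with electrochemical array detection (Gemini C18, phosphate/acetonitrile/THF gradient), compared against vehicle controls.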

For `CCCCCCC[C@H](O)CC(=O)CCc1ccc(O)c(OC)c1`, in data set [1], the 50% inhibitory concentration (IC50) amounted to 20 µM. As to `CCCCCC(CC(=O)CCc1ccc(O)c(OC)c1)OC` (centres undefined), the Drug excretion result in data set [2] is reported as “metabolite_detected”. For the compound `CCCCCC(CC(=O)CCc1ccc(O)c(OC)c1)SCC(N)C(=O)O` (centres undefined), the Drug excretion entry in data set [2] is recorded as “metabolite_detected”. Turning to `CCCCCCCC(=O)CCc1ccc(O)c(O)c1`, in data set [2], the Drug excretion result was “metabolite_detected”.
